Starred links: 1 amine or outer side, 2 acyl side, 3 side chain; linkers in the order of their positions; H or OH if unused. Positions of bridges follow the written chain, without caps; N, C: chain ends. Non-standard residues stand in square brackets, D forms with d. Residues, ends and D or L forms follow the SMILES beside them. Chains are numbered I, II in the order given. *: point of attachment. X1 = CCCCCCCCCCCCCCCC(=O)NCCCN1C(=O)CC(*)C1=O; X2 = O=C1CC([*:1])C(=O)N1CCCC(=O)[*:2]; Ac5c = NC1(C(=O)O)CCCC1; Ac3c = NC1(C(=O)O)CC1; Aib = CC(C)(N)C(=O)O

The values below come from ChEMBL document CHEMBL4665800, “Biased Agonism at Nociceptin/Orphanin FQ Receptors: A Structure Activity Study on N/OFQ(1-13)-NH” (J Med Chem, 2020).

Experiment [1] deals with T1, Nociceptin receptor (Homo sapiens, UniProt P41146). The experiment can be described thus: Bias factor, selectivity for agonist activity at NOP (unknown origin) expressed in HEK293 cell membranes co-expressing beta-arrestin2-RGFP protein assessed as induction of beta-arrestin2 activation to agonist activity at NOP (unknown origin) expressed in HEK293 cell membranes co-expressing Gbeta1-RGFP protein assessed as induction of G protein activation. It is filed as cell-based. The essentials:
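Concentration–response curves in the NOP G protein and β-arrestin 2 BRET assays were fitted to the Black–Leff operational model. Mean of at least five experiments with 95% confidence limits.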

For experiment [2], the target named is T1, Nociceptin receptor. The experiment can be described thus: Agonist activity at NOP (unknown origin) expressed in HEK293 cell membranes co-expressing Gbeta1-RGFP protein assessed as induction of G protein activation incubated for 15 mins by BRET assay. It is filed as cell-based. Summed up:
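Membranes (3 μg protein) from HEK293 cells stably co-expressing NOP-RLuc and Gβ1-RGFP, in DPBS. Coelenterazine 5 μM final; ligands in PBS–BSA 0.01%. BRET ratio (RGFP 510 nm / RLuc 460 nm) read 15 min after agonist, room temperature. Values are vehicle-subtracted stimulated BRET ratio. Mean of five experiments in duplicate.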

The target in experiment [3] is T1, Nociceptin receptor. The experiment is described as follows: Agonist activity at NOP (unknown origin) […] assessed as induction of beta-arrestin2 activation incubated for 15 mins by BRET assay. It is filed as cell-based, HEK293.

T1 sequence (P41146 whole entry): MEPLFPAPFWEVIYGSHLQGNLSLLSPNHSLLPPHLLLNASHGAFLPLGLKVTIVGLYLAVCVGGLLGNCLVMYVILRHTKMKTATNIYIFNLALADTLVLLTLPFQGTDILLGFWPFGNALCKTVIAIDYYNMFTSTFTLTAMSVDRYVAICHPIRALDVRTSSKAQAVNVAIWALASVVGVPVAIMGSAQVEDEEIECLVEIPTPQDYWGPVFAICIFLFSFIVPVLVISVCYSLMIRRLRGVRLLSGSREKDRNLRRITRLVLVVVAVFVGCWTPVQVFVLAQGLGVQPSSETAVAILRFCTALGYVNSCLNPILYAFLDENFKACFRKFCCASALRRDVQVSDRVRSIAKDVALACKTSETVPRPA

Regarding `C[C@H](NC(=O)CNC(=O)[C@@H](NC(=O)[C@H](Cc1ccccc1)NC(=O)CNC(=O)CNC(=O)[C@@H](N)Cc1ccccc1)[C@@H](C)O)C(=O)N[C@@H](CCCNC(=N)N)C(=O)N[C@@H](CCCCN)C(=O)N[C@@H](CO)C(=O)N[C@@H](C)C(=O)N[C@@H](CCCNC(=N)N)C(=O)N[C@@H](CCCCN)C(=O)N[C@@H](CSC1CC(=O)N(CCCC(=O)N[C@@H](CCCCN)C(=O)N[C@@H](CCCCN)C(=O)N[C@@H](CCCCN)C(=O)N[C@@H](CCCCN)C(=O)N[C@@H](CCCCN)C(=O)N[C@@H](CCCCN)C(N)=O)C1=O)C(N)=O` (stereo not given in full), the Selectivity Index at Nociceptin receptor [1] is 0.83. For the same compound, the EC50 at Nociceptin receptor [2] is 0.0871 nM; at Nociceptin receptor [3], 6.03 nM.

Take `CCCCCCCCCCCCCCCC(=O)NCCCN1C(=O)CC(SC[C@H](NC(=O)[C@H](CCCCN)NC(=O)[C@H](CCCNC(=N)N)NC(=O)[C@H](C)NC(=O)CNC(=O)[C@@H](NC(=O)[C@H](Cc2ccccc2)NC(=O)CNC(=O)CNC(=O)[C@@H](N)Cc2ccccc2)[C@@H](C)O)C(=O)N[C@@H](C)C(=O)N[C@@H](CCCNC(=N)N)C(=O)N[C@@H](CCCCN)C(N)=O)C1=O` (stereo not given in full) (H-FGGFTGARKC(X1)ARK-NH2): the Selectivity Index on Nociceptin receptor [1] was determined as 0.91. The EC50 on Nociceptin receptor [2] is 0.288 nM; on Nociceptin receptor [3] it was 19.1 nM.

For `CCCCCCCCCCCCCCCC(=O)NCCCN1C(=O)CC(SC[C@H](NC(=O)[C@H](C)NC(=O)[C@H](CO)NC(=O)[C@H](CCCCN)NC(=O)[C@H](CCCNC(=N)N)NC(=O)[C@H](C)NC(=O)CNC(=O)[C@@H](NC(=O)[C@H](Cc2ccccc2)NC(=O)CNC(=O)CNC(=O)[C@@H](N)Cc2ccccc2)[C@@H](C)O)C(=O)N[C@@H](CCCCN)C(N)=O)C1=O` (stereo not given in full) (H-FGGFTGARKSAC(X1)K-NH2), the concentration giving a half-maximal response (EC50) at Nociceptin receptor [2] is 0.525 nM; at Nociceptin receptor [3] it was 22.4 nM.

Consider `CCCCCCCCCCCCCCCC(=O)NCCCN1C(=O)CC(SC[C@H](NC(=O)[C@H](CCCNC(=N)N)NC(=O)[C@H](C)NC(=O)[C@H](CO)NC(=O)[C@H](CCCCN)NC(=O)[C@H](CCCNC(=N)N)NC(=O)[C@H](C)NC(=O)CNC(=O)[C@@H](NC(=O)[C@H](Cc2ccccc2)NC(=O)CNC(=O)CNC(=O)[C@@H](N)Cc2ccccc2)[C@@H](C)O)C(N)=O)C1=O` (stereo not given in full) (H-FGGFTGARKSARC(X1)-NH2), for which the Selectivity Index on Nociceptin receptor [1] amounted to 0.7. In addition, the EC50 was 1.26 nM at Nociceptin receptor [2] and 55 nM on Nociceptin receptor [3].

In the case of `CCCCCCCCCCCCCCCC(=O)NCCCN1C(=O)CC(SC[C@H](NC(=O)[C@H](CO)NC(=O)[C@H](CCCCN)NC(=O)[C@H](CCCNC(=N)N)NC(=O)[C@H](C)NC(=O)CNC(=O)[C@@H](NC(=O)[C@H](Cc2ccccc2)NC(=O)CNC(=O)CNC(=O)[C@@H](N)Cc2ccccc2)[C@@H](C)O)C(=O)N[C@@H](CCCNC(=N)N)C(=O)N[C@@H](CCCCN)C(N)=O)C1=O` (stereo not given in full) (H-FGGFTGARKSC(X1)RK-NH2), the Selectivity Index on Nociceptin receptor [1] was 1.11. Besides, the half-maximal effective concentration (EC50) is 0.437 nM on Nociceptin receptor [2] and 34.7 nM at Nociceptin receptor [3].

Consider `C[C@H](NC(=O)CNC(=O)[C@@H](NC(=O)[C@H](Cc1ccccc1)NC(=O)CNC(=O)CNC(=O)[C@@H](N)Cc1ccccc1)[C@@H](C)O)C(=O)N[C@@H](CCCNC(=N)N)C(=O)N[C@@H](CCCCN)C(=O)N[C@@H](CO)C(=O)NC1(C(=O)N[C@@H](CCCNC(=N)N)C(=O)N[C@@H](CCCCN)C(N)=O)CCCC1` (H-FGGFTGARKS[Ac5c]RK-NH2), for which the Selectivity Index at Nociceptin receptor [1] came out at 0.31.

As for `C[C@H](NC(=O)CNC(=O)[C@@H](NC(=O)[C@H](Cc1ccccc1)NC(=O)CNC(=O)CNC(=O)[C@@H](N)Cc1ccccc1)[C@@H](C)O)C(=O)N[C@@H](CCCNC(=N)N)C(=O)N[C@@H](CCCCN)C(=O)N[C@@H](CO)C(=O)NC(C)(C)C(=O)N[C@@H](CCCNC(=N)N)C(=O)N[C@@H](CCCCN)C(N)=O` (H-FGGFTGARKS[Aib]RK-NH2), the Selectivity Index at Nociceptin receptor [1] is 0.29.

In the case of `C[C@H](NC(=O)[C@H](CO)NC(=O)[C@H](CCCCN)NC(=O)[C@H](CCCNC(=N)N)NC(=O)C1(NC(=O)CNC(=O)[C@@H](NC(=O)[C@H](Cc2ccccc2)NC(=O)CNC(=O)CNC(=O)[C@@H](N)Cc2ccccc2)[C@@H](C)O)CC1)C(=O)N[C@@H](CCCNC(=N)N)C(=O)N[C@@H](CCCCN)C(N)=O` (H-FGGFTG[Ac3c]RKSARK-NH2), the Selectivity Index at Nociceptin receptor [1] stood at 0.4.

In the case of `C[C@H](NC(=O)[C@H](CO)NC(=O)[C@H](CCCCN)NC(=O)[C@H](CCCNC(=N)N)NC(=O)C1(NC(=O)CNC(=O)[C@@H](NC(=O)[C@H](Cc2ccccc2)NC(=O)CNC(=O)CNC(=O)[C@@H](N)Cc2ccccc2)[C@@H](C)O)CCCC1)C(=O)N[C@@H](CCCNC(=N)N)C(=O)N[C@@H](CCCCN)C(N)=O` (H-FGGFTG[Ac5c]RKSARK-NH2), at Nociceptin receptor [1], the Selectivity Index was 0.08.

As for `C[C@H](NC(=O)CCCN1C(=O)CC(SC[C@H](NC(=O)[C@H](CCCCN)NC(=O)[C@H](CCCNC(=N)N)NC(=O)[C@H](C)NC(=O)[C@H](CO)NC(=O)[C@H](CCCCN)NC(=O)[C@H](CCCNC(=N)N)NC(=O)[C@H](C)NC(=O)CNC(=O)[C@@H](NC(=O)[C@H](Cc2ccccc2)NC(=O)CNC(=O)CNC(=O)[C@@H](N)Cc2ccccc2)[C@@H](C)O)C(N)=O)C1=O)C(=O)N[C@@H](CC(=O)O)C(=O)N[C@@H](C)C(=O)N[C@@H](CC(=O)O)C(=O)N[C@@H](C)C(=O)N[C@@H](CC(=O)O)C(=O)N[C@@H](C)C(=O)N[C@@H](CC(=O)O)C(=O)N[C@@H](C)C(=O)N[C@@H](CC(=O)O)C(=O)N[C@@H](C)C(=O)N[C@@H](CC(=O)O)C(N)=O` (stereo not given in full) (I: H-FGGFTGARKSARKC-NH2 / II: ADADADADADAD-NH2; linker I:14-II:N via X2), the Selectivity Index at Nociceptin receptor [1] was 0.51. In addition, the half-maximal effective concentration (EC50) was 24 nM at Nociceptin receptor [2] and 93.3 nM at Nociceptin receptor [3].

Turning to `C[C@H](NC(=O)CCCN1C(=O)CC(SC[C@H](NC(=O)[C@H](CCCCN)NC(=O)[C@H](CCCNC(=N)N)NC(=O)[C@H](C)NC(=O)[C@H](CO)NC(=O)[C@H](CCCCN)NC(=O)[C@H](CCCNC(=N)N)NC(=O)[C@H](C)NC(=O)CNC(=O)[C@@H](NC(=O)[C@H](Cc2ccccc2)NC(=O)CNC(=O)CNC(=O)[C@@H](N)Cc2ccccc2)[C@@H](C)O)C(N)=O)C1=O)C(=O)N[C@@H](Cc1cnc[nH]1)C(=O)N[C@@H](C)C(=O)N[C@@H](Cc1cnc[nH]1)C(=O)N[C@@H](C)C(=O)N[C@@H](Cc1cnc[nH]1)C(=O)N[C@@H](C)C(=O)N[C@@H](Cc1cnc[nH]1)C(=O)N[C@@H](C)C(=O)N[C@@H](Cc1cnc[nH]1)C(=O)N[C@@H](C)C(=O)N[C@@H](Cc1cnc[nH]1)C(N)=O` (stereo not given in full) (I: H-FGGFTGARKSARKC-NH2 / II: AHAHAHAHAHAH-NH2; linker I:14-II:N via X2), the Selectivity Index on Nociceptin receptor [1] is -0.05. Besides, the values for the concentration giving a half-maximal response (EC50) at Nociceptin receptor [2] and on Nociceptin receptor [3] were 7.94 nM and 9.33 nM, respectively.

Take `C[C@H](NC(=O)CCCN1C(=O)CC(SC[C@H](NC(=O)[C@H](CCCCN)NC(=O)[C@H](CCCNC(=N)N)NC(=O)[C@H](C)NC(=O)[C@H](CO)NC(=O)[C@H](CCCCN)NC(=O)[C@H](CCCNC(=N)N)NC(=O)[C@H](C)NC(=O)CNC(=O)[C@@H](NC(=O)[C@H](Cc2ccccc2)NC(=O)CNC(=O)CNC(=O)[C@@H](N)Cc2ccccc2)[C@@H](C)O)C(N)=O)C1=O)C(=O)N[C@@H](CCCCN)C(=O)N[C@@H](C)C(=O)N[C@@H](CCCCN)C(=O)N[C@@H](C)C(=O)N[C@@H](CCCCN)C(=O)N[C@@H](C)C(=O)N[C@@H](CCCCN)C(=O)N[C@@H](C)C(=O)N[C@@H](CCCCN)C(=O)N[C@@H](C)C(=O)N[C@@H](CCCCN)C(N)=O` (stereo not given in full) (I: H-FGGFTGARKSARKC-NH2 / II: AKAKAKAKAKAK-NH2; linker I:14-II:N via X2): the Selectivity Index on Nociceptin receptor [1] amounted to 1.18. The EC50 on Nociceptin receptor [2] is 0.794 nM; at Nociceptin receptor [3] it was 17.4 nM.

With `C[C@H](NC(=O)CNC(=O)[C@@H](NC(=O)[C@H](Cc1ccccc1)NC(=O)CNC(=O)CNC(=O)[C@@H](N)Cc1ccccc1)[C@@H](C)O)C(=O)N[C@@H](CCCNC(=N)N)C(=O)N[C@@H](CCCCN)C(=O)N[C@@H](CO)C(=O)N[C@@H](C)C(=O)N[C@@H](CCCNC(=N)N)C(=O)N[C@@H](CCCCN)C(=O)N[C@@H](CSC1CC(=O)N(CCCC(=O)NCC(=O)N[C@@H](CC(=O)O)C(=O)NCC(=O)N[C@@H](CC(=O)O)C(=O)NCC(=O)N[C@@H](CC(=O)O)C(=O)NCC(=O)N[C@@H](CC(=O)O)C(=O)NCC(=O)N[C@@H](CC(=O)O)C(=O)NCC(=O)N[C@@H](CC(=O)O)C(N)=O)C1=O)C(N)=O` (stereo not given in full) (I: H-FGGFTGARKSARKC-NH2 / II: GDGDGDGDGDGD-NH2; linker I:14-II:N via X2), at Nociceptin receptor [1], the Selectivity Index stood at 0.81. The values for the 50% effective concentration (EC50) at Nociceptin receptor [2] and at Nociceptin receptor [3] were 17.8 nM and 49 nM, respectively.

In the case of `C[C@H](NC(=O)CNC(=O)[C@@H](NC(=O)[C@H](Cc1ccccc1)NC(=O)CNC(=O)CNC(=O)[C@@H](N)Cc1ccccc1)[C@@H](C)O)C(=O)N[C@@H](CCCNC(=N)N)C(=O)N[C@@H](CCCCN)C(=O)N[C@@H](CO)C(=O)N[C@@H](C)C(=O)N[C@@H](CCCNC(=N)N)C(=O)N[C@@H](CCCCN)C(=O)N[C@@H](CSC1CC(=O)N(CCCC(=O)NCC(=O)N[C@@H](Cc2cnc[nH]2)C(=O)NCC(=O)N[C@@H](Cc2cnc[nH]2)C(=O)NCC(=O)N[C@@H](Cc2cnc[nH]2)C(=O)NCC(=O)N[C@@H](Cc2cnc[nH]2)C(=O)NCC(=O)N[C@@H](Cc2cnc[nH]2)C(=O)NCC(=O)N[C@@H](Cc2cnc[nH]2)C(N)=O)C1=O)C(N)=O` (stereo not given in full) (I: H-FGGFTGARKSARKC-NH2 / II: GHGHGHGHGHGH-NH2; linker I:14-II:N via X2), the Selectivity Index on Nociceptin receptor [1] turned out to be 0.17. Also, the EC50 at Nociceptin receptor [2] is 4.27 nM; at Nociceptin receptor [3] it was 12.6 nM.

With H-FGGFNGARKSARK-NH2, the half-maximal effective concentration (EC50) is 9.33 nM at Nociceptin receptor [2] and 27.5 nM on Nociceptin receptor [3].
